Among the data in PubChem BioAssay AID540246 (Broad Institute, 2011) are IC50 values, retold here.

SMILES strings stand for the structures. pIC50: −log10 of the molar value.

This experiment has as its system ldlA[mSR-BI] CHO cells viability, CellTiter-Glo ATP, 3 h. Put plainly: cytotoxicity in ldlA[mSR-BI] cells, dose response, cytotoxicity control for SR-BI HDL uptake inhibitor project, cell-based, CellTiter-Glo, 3 h, dry powder (AID 540246). In short, it runs like this:
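Test system: ldlA[mSR-BI] cells. Buffer or medium: Ham's F12 growth medium containing 10% FCS. Compound: eight doses per compound. Times: 3 h compound exposure of cells at 37 °C. Technique: cell Titer Glo ATP luminescence. Read-out: IC50 for loss of cell viability fitted from dose series.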
In general terms: Cellular ATP, detected with luciferase, serves as a proxy for viable cell number.

Regarding `C[C@H]1CN([C@@H](C)CO)C(=O)c2cccc(NC(=O)Nc3ccccc3)c2O[C@@H]1CN(C)Cc1ccc(Cl)c(Cl)c1`, the pIC50 was 4.18.

As a reminder, the pIC50 is the negative decadic logarithm of the IC50, by convention in mol/L.
